# Experimental data from ChEMBL document CHEMBL1143425, “Paradoxical growth effect of caspofungin observed on biofilms and planktonic cells of five different Candida species” (2007).
# Active and inactive are the calls of the source.
# Columns and labels:
# Candida tropicalis [1] = test: Antimicrobial activity against Candida tropicalis BR-A14 grown as planktonic cell after 48 hrs by XTT reduction assay; type: functional
# Method in brief: (§1)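 Planktonic broth microdilution followed CLSI M27-A2, with caspofungin dissolved in water. After 48 h, XTT-menadione was added to each well and plates were incubated 1 h at 35°C in the dark. Cells were pelleted by centrifugation and the supernatant was read at 490 nm. MIC was the lowest concentration giving a 50% drop in metabolic activity versus the drug-free control. PG was ≥20% of drug-free activity above the MIC.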
# Candida tropicalis [2] = test: Antimicrobial activity against Candida tropicalis BR-A20 grown as planktonic cell after 48 hrs by XTT reduction assay; type: functional; method in brief: as §1
# Candida parapsilosis [3] = test: Antimicrobial activity against Candida parapsilosis BR-A28 grown as planktonic cell after 48 hrs by XTT reduction assay; type: functional; conditions: Lodderomyces parapsilosis
# Method in brief: (§2)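 Planktonic broth microdilution followed CLSI M27-A2, with caspofungin dissolved in water. After 48 h, XTT-menadione was added to the wells and plates were kept 1 h at 35°C in the dark. Plates were then centrifuged and supernatant A490 was read. MIC was the lowest concentration giving a 50% decrease in metabolic activity versus drug-free control. Paradoxical growth was defined as ≥20% of control activity above the MIC.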
# Candida parapsilosis [4] = test: Antimicrobial activity against Candida parapsilosis BR-A30 grown as planktonic cell after 48 hrs by XTT reduction assay; type: functional; conditions: Lodderomyces parapsilosis; method in brief: as §2
# Candida orthopsilosis [5] = test: Antimicrobial activity against Candida orthopsilosis BR-A32 grown as planktonic cell after 48 hrs by XTT reduction assay; type: functional; conditions: Lodderomyces orthopsilosis; method in brief: as §2
# Candida orthopsilosis [6] = test: Antimicrobial activity against Candida orthopsilosis BR-A39 grown as planktonic cell assessed as paradoxical growth after 48 hrs by XTT reduction assay; type: functional, organism-based
# Method in brief: (§3)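 Planktonic cells were tested by CLSI M27-A2 broth microdilution with caspofungin in water, incubated 48 h. XTT-menadione was added to each well, plates were held 1 h at 35°C in the dark and centrifuged, and supernatant absorbance was read at 490 nm. MIC was defined as 50% decrease in metabolic activity versus drug-free control. PG was defined as ≥20% of control activity at concentrations above MIC.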
# Candida metapsilosis [7] = test: Antimicrobial activity against Candida metapsilosis BR-A42 grown as planktonic cell after 48 hrs by XTT reduction assay; type: functional; conditions: Lodderomyces metapsilosis; method in brief: as §3
# Candida albicans [8] = test: Antimicrobial activity against Candida albicans BR-A2 grown as planktonic cell assessed as concentration producing paradoxical growth after 48 hrs by XTT reduction assay; type: functional; method in brief: as §3
# Candida tropicalis [9] = test: Antimicrobial activity against Candida tropicalis BR-A8 grown as planktonic cell assessed as concentration producing paradoxical growth after 48 hrs by XTT reduction assay; type: functional; method in brief: as §1
# Candida albicans [10] = test: Antimicrobial activity against Candida albicans BR-A2 grown as biofilm after 48 hrs by XTT reduction assay; type: functional
# Method in brief: (§4)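 Isolates were grown on Sabouraud agar (30°C, 24 h), then overnight in RPMI 1640 with MOPS, pH 7.0, at 35°C with shaking. Cells were washed and set to ~1 × 10^7 cells/ml, attached 1.5 h at 37°C, and grown 24 h. Biofilms were then exposed to caspofungin in 10 twofold dilutions (2–1,024 μg/ml) for 48 h at 35°C with shaking. Read-out was XTT-menadione, 1 h, 35°C, dark, A490, cell-free blank subtracted. MIC was the 50% drop in activity versus drug-free control. Tested in duplicate.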
# Candida tropicalis [11] = test: Antimicrobial activity against Candida tropicalis BR-A8 grown as biofilm after 48 hrs by XTT reduction assay; type: functional; method in brief: as §4
# Candida tropicalis [12] = test: Antimicrobial activity against Candida tropicalis BR-A9 grown as biofilm after 48 hrs by XTT reduction assay; type: functional; method in brief: as §4
# Candida tropicalis [13] = test: Antimicrobial activity against Candida tropicalis BR-A18 grown as biofilm after 48 hrs by XTT reduction assay; type: functional
# Method in brief: (§5)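 Clinical isolates were grown overnight (18 h, 35°C, 120 rpm) in RPMI 1640 with MOPS, pH 7.0, then washed and set to ~1 × 10^7 cells/ml. Cells attached for 1.5 h at 37°C, 75 rpm, then biofilms grew 24 h. Caspofungin was given as doubling dilutions of 2–1,024 μg/ml for 48 h at 35°C, 75 rpm. Read-out was XTT-menadione in PBS, 1 h at 35°C in the dark, A490, cell-free blank subtracted. MIC was a 50% drop in activity versus drug-free; PG was >50% of control above MIC. Run in duplicate.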
# Candida orthopsilosis [14] = test: Antimicrobial activity against Candida orthopsilosis BR-A34 grown as biofilm after 48 hrs by XTT reduction assay; type: functional; conditions: Lodderomyces orthopsilosis; method in brief: as §4
# Candida orthopsilosis [15] = test: Antimicrobial activity against Candida orthopsilosis BR-A36 grown as biofilm after 48 hrs by XTT reduction assay; type: functional; conditions: Lodderomyces orthopsilosis; method in brief: as §4
# Candida orthopsilosis [16] = test: Antimicrobial activity against Candida orthopsilosis BR-A37 grown as biofilm after 48 hrs by XTT reduction assay; type: functional; conditions: Lodderomyces orthopsilosis; method in brief: as §4
# Candida metapsilosis [17] = test: Antimicrobial activity against Candida metapsilosis BR-A43 grown as biofilm after 48 hrs by XTT reduction assay; type: functional; conditions: Lodderomyces metapsilosis
# Method in brief: (§6)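 Sabouraud-grown cells were shaken overnight (18 h, 120 rpm, 35°C) in RPMI 1640 with MOPS at pH 7.0, then washed and set at ~1 × 10^7 cells/ml. Attachment lasted 1.5 h at 37°C, and growth ran 24 h before challenge. Caspofungin was added in RPMI at 2–1,024 μg/ml (10 doublings) for 48 h at 35°C with shaking. XTT-menadione was read at 490 nm after 1 h at 35°C in the dark, with blank wells subtracted. MIC was taken as 50% reduction versus drug-free wells, and PG as >50% of control above MIC. Assays were run in duplicate.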
# Candida albicans [18] = test: Antimicrobial activity against Candida albicans BR-A7 grown as biofilm assessed as concentration producing paradoxical growth after 48 hrs by XTT reduction assay; type: functional; method in brief: as §6
# Candida parapsilosis [19] = test: Antimicrobial activity against Candida parapsilosis BR-A25 grown as biofilm assessed as concentration producing paradoxical growth after 48 hrs by XTT reduction assay; type: functional; method in brief: as §5
# Candida orthopsilosis [20] = test: Antimicrobial activity against Candida orthopsilosis BR-A35 grown as biofilm assessed as concentration producing paradoxical growth after 48 hrs by XTT reduction assay; type: functional; method in brief: as §6
# Candida orthopsilosis [21] = test: Antimicrobial activity against Candida orthopsilosis BR-A37 grown as biofilm assessed as concentration producing paradoxical growth after 48 hrs by XTT reduction assay; type: functional; method in brief: as §6
# Candida metapsilosis [22] = test: Antimicrobial activity against Candida metapsilosis BR-A43 grown as biofilm assessed as concentration producing paradoxical growth after 48 hrs by XTT reduction assay; type: functional; method in brief: as §6
# Candida parapsilosis [23] = test: Antimicrobial activity against Candida parapsilosis 22019 grown as biofilm assessed as concentration producing paradoxical growth after 48 hrs by XTT reduction assay; type: functional; method in brief: as §6
# Candida albicans [24] = test: Effect on morphology in Candida albicans grown as planktonic cells assessed as inhibition of hyphae and pseudohyphae at 16 ug/ml after 48 hrs; type: functional, organism-based
# Method in brief: (§7)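 Cells were taken from caspofungin-containing and drug-free wells of the planktonic broth microdilution test after 48 h. They were examined by light microscopy at ×400.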
# Candida orthopsilosis [25] = test: Effect on morphology in Candida orthopsilosis grown as planktonic cells assessed as inhibition of hyphae and pseudohyphae at 64 ug/ml after 48 hrs; type: functional, organism-based; method in brief: as §7
# Candida orthopsilosis [26] = test: Effect on morphology in Candida orthopsilosis grown as planktonic cells assessed as rounding and clumping at 64 ug/ml after 48 hrs; type: functional, organism-based; method in brief: as §7
# Candida albicans [27] = test: Effect on morphology in Candida albicans grown as biofilm assessed as inhibition of hyphae and pseudohyphae at 32 ug/ml after 48 hrs; type: functional, organism-based
# Method in brief: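 Biofilms formed in RPMI 1640 wells were exposed to caspofungin for 48 h and compared with drug-free control wells. Wells were examined in the plate under an inverted light microscope at ×200 and photographed.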
compound,measurement,setting,value
CC[C@H](C)C[C@H](C)CCCCCCCCC(=O)N[C@H]1C[C@@H](O)[C@@H](NCCN)NC(=O)[C@@H]2[C@@H](O)CCN2C(=O)[C@H]([C@H](O)CCN)NC(=O)[C@H]([C@H](O)[C@@H](O)c2ccc(O)cc2)NC(=O)[C@@H]2C[C@@H](O)CN2C(=O)[C@H]([C@@H](C)O)NC1=O [CASPOFUNGIN],MIC,Candida tropicalis [1],0.5 µg/mL
same,MIC,Candida tropicalis [2],0.5 µg/mL
same,MIC,Candida parapsilosis [3],2 µg/mL
same,MIC,Candida parapsilosis [4],2 µg/mL
same,MIC,Candida orthopsilosis [5],2 µg/mL
same,Activity,Candida orthopsilosis [6],inactive
same,MIC,Candida metapsilosis [7],1 µg/mL
same,Activity,Candida albicans [8],16 µg/mL
same,Activity,Candida tropicalis [9],8 µg/mL
same,MIC,Candida albicans [10],2 µg/mL
same,MIC,Candida tropicalis [11],2 µg/mL
same,MIC,Candida tropicalis [12],2 µg/mL
same,MIC,Candida tropicalis [13],128 µg/mL
same,MIC,Candida orthopsilosis [14],2 µg/mL
same,MIC,Candida orthopsilosis [15],2 µg/mL
same,MIC,Candida orthopsilosis [16],2 µg/mL
same,MIC,Candida metapsilosis [17],2 µg/mL
same,Activity,Candida albicans [18],16 µg/mL
same,Activity,Candida parapsilosis [19],16 µg/mL
same,Activity,Candida orthopsilosis [20],16 µg/mL
same,Activity,Candida orthopsilosis [21],32 µg/mL
same,Activity,Candida metapsilosis [22],16 µg/mL
same,Activity,Candida parapsilosis [23],16 µg/mL
same,Activity,Candida albicans [24],Active
same,Activity,Candida orthopsilosis [25],Active
same,Activity,Candida orthopsilosis [26],Active
same,Activity,Candida albicans [27],Active
